Data taken from ChEMBL document CHEMBL1275442, “Pharmacokinetics and tissue distribution of anidulafungin in rats” (Antimicrob Agents Chemother, 2008).

Assays:
Lung [1] = assay: AUC (0 to 24 hrs) in F344 rat lung at 5 mg/kg, iv administered as single bolus dose; type: ADME, organism-based; set-up: time < 24 hr, dose 5 mg/kg, route intravenous; conditions: in vivo
Outline: (§1)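 Male F344 rats, 10–11 weeks, 223.6–243.8 g, given one IV dose of [¹⁴C]anidulafungin, 5 mg/kg, over about 5 min. Tissues and blood sampled at 0.083–72 h (n = 3 rats per time). Parent drug measured by HPLC; LLOQ/ULOQ were 20/5,120 ng/ml for plasma and 220/56,320 ng/g for tissue. Noncompartmental parameters taken from the composite mean profile.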

Liver [2] = assay: AUC (0 to 24 hrs) in F344 rat liver assessed as total compound-derived radioactivity per gram of tissue at 5 mg/kg, iv administered as single bolus dose […]; type: ADME, organism-based; set-up: time < 24 hr, dose 5 mg/kg, route intravenous; conditions: in vivo
Outline: (§2)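 Same F344 study: single 5 mg/kg IV [¹⁴C]anidulafungin given over about 5 min. Total drug-derived radioactivity (parent plus metabolites) counted by liquid scintillation, in […]. Noncompartmental analysis of the composite mean profile.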

Cerebrospinal fluid [3] = assay: Cmax in F344 rat cerebrospinal fluid assessed as total compound-derived radioactivity per gram of tissue at 5 mg/kg, iv administered as single bolus dose […]; type: ADME, organism-based; set-up: dose 5 mg/kg, route intravenous; conditions: in vivo; outline: as §2
[4] = Cmax in F344 rat skin at 5 mg/kg, iv administered as single bolus dose after 30 min by HPLC method; type: ADME, organism-based, Zone of skin; set-up: dose 5 mg/kg, route intravenous; outline: as §1
Zone of skin [5] = assay: Cmax in F344 rat skin assessed as total compound-derived radioactivity per gram of tissue at 5 mg/kg, iv administered as single bolus dose […]; type: ADME, organism-based; set-up: dose 5 mg/kg, route intravenous; conditions: in vivo; outline: as §2
[6] = Tmax in F344 rat liver at 5 mg/kg, iv administered as single bolus dose by HPLC method; type: ADME, organism-based; set-up: dose 5 mg/kg, route intravenous
Outline: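 F344 males, 10 to 11 weeks old and 223.6 to 243.8 g, got a single 5 mg/kg iv dose of [14C]anidulafungin over about 5 min. Plasma and tissues were collected predose and at 0.083 to 72 h, n = 3 per time point. Parent drug was quantified by HPLC-UV, with LLOQ/ULOQ of 20/5,120 ng/ml in plasma and 220/56,320 ng/g in tissue. Noncompartmental parameters came from a composite mean concentration-time profile.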

Cerebrospinal fluid [7] = assay: Drug level in Long Evans rat cerebrospinal fluid assessed as radioactivity per gram of tissue at 5 mg/kg, iv administered as single bolus dose measured 72 hrs postdose by autoradiography; type: ADME, organism-based; set-up: dose 5 mg/kg, route intravenous; conditions: in vivo
Outline: (§3)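 Male pigmented Long Evans (HsdBlu:LE) rats, 7.5 weeks old, 202 to 217 g, single iv [¹⁴C]anidulafungin; one rat per sampling time. Euthanized by isoflurane and cardiac-puncture exsanguination. Sagittal whole-body sections quantified by phosphorimaging autoradiography, single samples corrected for section thickness across multiple sections per tissue. Concentrations (μg eq/g drug-derived radioactivity) interpolated from least-squares standard curves per scan.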

Liver [8] = assay: Drug level in Long Evans rat liver assessed as high disposition of radioactivity per gram of tissue at 5 mg/kg, iv administered as single bolus dose measured 12 hrs postdose by autoradiography; type: ADME, organism-based; set-up: dose 5 mg/kg, route intravenous; conditions: in vivo; outline: as §3
Cerebrospinal fluid [9] = assay: Drug level in Long Evans rat cerebrospinal fluid assessed as radioactivity per gram of tissue at 5 mg/kg, iv administered as single bolus dose measured 168 hrs postdose by autoradiography; type: ADME, organism-based; set-up: dose 5 mg/kg, route intravenous; conditions: in vivo; outline: as §3
Blood [10] = assay: Drug level in Long Evans rat blood assessed as radioactivity per gram of tissue at 5 mg/kg, iv administered as single bolus dose measured 72 hrs postdose by autoradiography; type: ADME, organism-based; set-up: dose 5 mg/kg, route intravenous; conditions: in vivo; outline: as §3
Liver [11] = assay: Tmax in F344 rat liver assessed as total compound-derived radioactivity at 5 mg/kg, iv administered as single bolus dose […]; type: ADME, organism-based; set-up: dose 5 mg/kg, route intravenous; conditions: in vivo
Outline: (§4)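 Male F344 rats, 10 to 11 weeks old and 223.6 to 243.8 g, got one iv dose of [14C]anidulafungin at 5 mg/kg over about 5 min. Blood, CSF, kidney, liver, lung, quadriceps, spleen and skin were sampled predose and at 0.083 to 72 h, 3 rats per time. Total radioactivity (parent plus metabolites) was measured by liquid scintillation counting. Parameters were noncompartmental, from a composite mean profile.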

Kidney [12] = assay: Drug level in Long Evans rat kidney assessed as high disposition of radioactivity per gram of tissue at 5 mg/kg, iv administered as single bolus dose measured 6 hrs postdose by autoradiography; type: ADME, organism-based; set-up: dose 5 mg/kg, route intravenous; conditions: in vivo; outline: as §3
Blood [13] = assay: AUC (0 to infinity) in F344 rat blood assessed as total compound-derived radioactivity per gram of tissue at 5 mg/kg, iv administered as single bolus dose […]; type: ADME, organism-based; set-up: dose 5 mg/kg, route intravenous, time infinity; conditions: in vivo; outline: as §2
Muscle tissue = assay: AUC (0 to infinity) in F344 rat muscle at 5 mg/kg, iv administered as single bolus dose; type: ADME, organism-based; set-up: dose 5 mg/kg, route intravenous, time infinity; conditions: in vivo; outline: as §1
Cerebrospinal fluid [14] = assay: Tmax in F344 rat cerebrospinal fluid assessed as total compound-derived radioactivity at 5 mg/kg, iv administered as single bolus dose […]; type: ADME, organism-based; set-up: dose 5 mg/kg, route intravenous; conditions: in vivo; outline: as §4
Spleen [15] = assay: AUC (0 to 24 hrs) in F344 rat spleen assessed as total compound-derived radioactivity per gram of tissue at 5 mg/kg, iv administered as single bolus dose […]; type: ADME, organism-based; set-up: time < 24 hr, dose 5 mg/kg, route intravenous; conditions: in vivo; outline: as §2
Kidney [16] = assay: Drug level in Long Evans rat kidney assessed as low disposition of radioactivity per gram of tissue at 5 mg/kg, iv administered as single bolus dose measured 24 hrs postdose by autoradiography; type: ADME, organism-based; set-up: dose 5 mg/kg, route intravenous; conditions: in vivo; outline: as §3
[17] = Cmax in F344 rat muscle at 5 mg/kg, iv administered as single bolus dose after 30 min by HPLC method; type: ADME, organism-based, Muscle tissue; set-up: dose 5 mg/kg, route intravenous; outline: as §1
Kidney [18] = assay: AUC (0 to 24 hrs) in F344 rat kidney assessed as total compound-derived radioactivity per gram of tissue at 5 mg/kg, iv administered as single bolus dose […]; type: ADME, organism-based; set-up: time < 24 hr, dose 5 mg/kg, route intravenous; conditions: in vivo; outline: as §2
Zone of skin [19] = assay: Drug level in Long Evans rat skin assessed as radioactivity per gram of tissue at 5 mg/kg, iv administered as single bolus dose measured 0.5 hrs postdose by autoradiography; type: ADME, organism-based; set-up: dose 5 mg/kg, route intravenous; conditions: in vivo
Outline: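 Male pigmented Long Evans (HsdBlu:LE) rats, 7.5 weeks old and 202 to 217 g, got a single iv dose of [14C]anidulafungin at 5 mg/kg. One rat per time point (0.5, 6, 12, 24, 72, 168 h) was euthanised by isoflurane and cardiac-puncture exsanguination. Sagittal whole-body sections were quantified by phosphorimaging. Samples were thickness-corrected, and concentrations (μg eq/g) were interpolated from least-squares standard curves.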

Lung [20] = assay: AUC (0 to 24 hrs) in F344 rat lung assessed as total compound-derived radioactivity per gram of tissue at 5 mg/kg, iv administered as single bolus dose […]; type: ADME, organism-based; set-up: time < 24 hr, dose 5 mg/kg, route intravenous; conditions: in vivo; outline: as §2
Zone of skin [21] = assay: AUC (0 to infinity) in F344 rat skin at 5 mg/kg, iv administered as single bolus dose; type: ADME, organism-based; set-up: time infinity, dose 5 mg/kg, route intravenous; conditions: in vivo; outline: as §1
[22] = Cmax in F344 rat lung at 5 mg/kg, iv administered as single bolus dose after 5 min by HPLC method; type: ADME, organism-based; set-up: dose 5 mg/kg, route intravenous; outline: as §1
[23] = Drug level in Long Evans rat eye assessed as radioactivity per gram of tissue at 5 mg/kg, iv administered as single bolus dose measured 72 hrs postdose by autoradiography; type: ADME, organism-based; set-up: dose 5 mg/kg, route intravenous; conditions: in vivo; outline: as §3
Cerebrospinal fluid [24] = assay: Drug level in Long Evans rat cerebrospinal fluid assessed as radioactivity per gram of tissue at 5 mg/kg, iv administered as single bolus dose measured 12 hrs postdose by autoradiography; type: ADME, organism-based; set-up: dose 5 mg/kg, route intravenous; conditions: in vivo; outline: as §3
Zone of skin [25] = assay: AUC (0 to 24 hrs) in F344 rat skin at 5 mg/kg, iv administered as single bolus dose; type: ADME, organism-based; set-up: time < 24 hr, dose 5 mg/kg, route intravenous; conditions: in vivo; outline: as §1
Spleen [26] = assay: Cmax in F344 rat spleen assessed as total compound-derived radioactivity per gram of tissue at 5 mg/kg, iv administered as single bolus dose after 30 mins […]; type: ADME, organism-based; set-up: dose 5 mg/kg, route intravenous; conditions: in vivo, 0.5 h; outline: as §2

## CCCCCOc1ccc(-c2ccc(-c3ccc([14C](=O)N[C@H]4C[C@@H](O)[C@@H](O)NC(=O)[C@@H]5[C@@H](O)[C@@H](C)CN5C(=O)[C@H]([C@@H](C)O)NC(=O)[C@H]([C@H](O)[C@@H](O)c5ccc(O)cc5)NC(=O)[C@@H]5C[C@@H](O)CN5C(=O)[C@H]([C@@H](C)O)NC4=O)cc3)cc2)cc1 [14C-ANIDULAFUNGIN]
Lung [1]
  AUC: 557.77 µg·h/g
Liver [2]
  AUC: 1346.94 ugequiv.hr/g
Cerebrospinal fluid [3]
  Cmax: 0.07 ugequiv/g
[4]
  Cmax: 4020 ng/g
Zone of skin [5]
  Cmax: 5.4 ugequiv/g
[6]
  Tmax: 4.98 min
Cerebrospinal fluid [7]
  Drug uptake: 3.37 ugequiv
Liver [8]
  Drug uptake: 25.01 ugequiv
Cerebrospinal fluid [9]
  Drug uptake: 2.18 ugequiv
Blood [10]
  Drug uptake: 0.85 ugequiv
Liver [11]
  Tmax: 480 min
Kidney [12]
  Drug uptake: 20.66 ugequiv
Blood [13]
  AUC: 243.62 ugequiv.hr/g
Muscle tissue
  AUC: 57.35 µg·h/g
Cerebrospinal fluid [14]
  Tmax: 4.98 min
Spleen [15]
  AUC: 822.61 ugequiv.hr/g
Kidney [16]
  Drug uptake: 4.41 ugequiv
[17]
  Cmax: 3840 ng/g
Kidney [18]
  AUC: 920.18 ugequiv.hr/g
Zone of skin [19]
  Drug uptake: 5.42 ugequiv
Lung [20]
  AUC: 934.92 ugequiv.hr/g
Zone of skin [21]
  AUC: 124.11 µg·h/g
[22]
  Cmax: 31100 ng/g
[23]
  Drug uptake: 0.72 ugequiv
Cerebrospinal fluid [24]
  Drug uptake: 3.82 ugequiv
Zone of skin [25]
  AUC: 102.72 µg·h/g
Spleen [26]
  Cmax: 30.92 ugequiv/g
